Screening data (PubChem BioAssay)
In the library only some 2.3% were active in any assay of this set; here they are far more common.
OXTR ag – agonists of human oxytocin receptor; activation, % at 3 µM; 320,000 tested, 0.32% active; CHO-OTR cells, Fluo-8 calcium fluorescence; normalized: DMSO 0%, oxytocin 100%; P30559;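 active means activation above the mean of all tested compounds plus 3 SD, cutoff set per screening run, cut at about 20% in these data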;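 further: peak over basal fluorescence ratio from a 100 s FLIPR kinetic read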
Target sequence (P30559 whole entry, looked up): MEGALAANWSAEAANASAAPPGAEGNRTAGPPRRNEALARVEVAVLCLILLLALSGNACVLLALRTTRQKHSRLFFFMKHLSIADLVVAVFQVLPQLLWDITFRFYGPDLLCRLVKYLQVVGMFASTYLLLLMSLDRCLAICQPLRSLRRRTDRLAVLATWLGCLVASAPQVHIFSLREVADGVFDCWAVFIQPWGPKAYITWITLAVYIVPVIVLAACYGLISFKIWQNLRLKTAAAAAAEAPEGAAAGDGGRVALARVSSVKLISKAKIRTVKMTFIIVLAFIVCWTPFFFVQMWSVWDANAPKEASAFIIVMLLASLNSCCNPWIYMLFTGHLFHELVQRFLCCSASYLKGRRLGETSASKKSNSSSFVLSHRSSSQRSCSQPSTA
TAAR1 antag – human TAAR1 antagonism; Q96RJ0; CHO RD-HGA16 TAAR1, Fluo-8 calcium fluorescence, antagonist; inhibition, % at 3 µM; 360,000 tested, 1.5% active; AID 624466;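 active means inhibition above a per-plate cutoff, the mean inhibition of test compounds on that plate plus 3 SD, cut at about 49% in these data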;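 further: 0% = DMSO plus EC80 beta-PEA response and 100% = DMSO alone without agonist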
Target sequence (Q96RJ0 whole entry, looked up): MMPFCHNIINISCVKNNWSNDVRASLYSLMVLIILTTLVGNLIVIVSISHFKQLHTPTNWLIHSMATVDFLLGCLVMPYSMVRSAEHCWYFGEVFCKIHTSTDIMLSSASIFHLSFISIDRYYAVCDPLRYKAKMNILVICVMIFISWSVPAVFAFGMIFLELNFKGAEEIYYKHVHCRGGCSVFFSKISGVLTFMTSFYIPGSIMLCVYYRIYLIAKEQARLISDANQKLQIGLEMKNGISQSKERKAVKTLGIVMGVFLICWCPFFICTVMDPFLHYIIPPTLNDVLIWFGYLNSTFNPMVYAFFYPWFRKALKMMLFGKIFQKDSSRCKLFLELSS
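System: CHO RD-HGA16 cells bearing hTAAR1. Reagent: EC80 β-phenethylamine stimulus. Schedule: seeding 17-24 h prior, 75-min 37 °C, 30-min RT dye loading. Signal: Fluo-8 intracellular calcium dye fluorescence, real-time kinetic reads. Read-out: % inhibition from peak post-agonist over basal fluorescence ratio. Benchmarks: vehicle wells and EC80 agonist wells. Replicates: n of 1.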
V1aR counter – V1a receptor agonism, counter-screen for OXTR agonists; activation, % at 3 µM; CHO-V1R cells, Fluo-8 calcium fluorescence, agonist mode; 0% DMSO, 100% 3 nM vasopressin; 320,000 tested, 0.25% active;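 active means activation above the mean activation of all tested compounds plus 3 SD, per screening run, cut at about 20% in these data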;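 further: signal is peak over basal fluorescence ratio across a 100 second FLIPR read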
OXTR potentiate – potentiators of human oxytocin receptor | activation, % at 3 µM | CHO-OTR cells, Fluo-8 calcium fluorescence, potentiator mode; 0% = oxytocin EC15, 100% = EC100 | 320,000 tested, 0.061% active;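 active means activation above that plate's cutoff, the mean activation of tested compounds plus 3 SD, cut at about 6.6% in these data, passing the limit was not always enough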;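 further: 100% uses oxytocin at 75 nM as the full agonist control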
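Measured by – Fluo-8 calcium dye fluorescence · Test system – human OTR in CHO cells · Dosing – one concentration, 3.0 µM compound · Controls – EC15 oxytocin alone as 0%, 75 nM oxytocin as 100% · Evaluation – normalized max/min fluorescence ratio, % activation · Timing – 6 min pre-incubation, 100 s read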
TAAR1 agonist – agonists of human TAAR1. Q96RJ0. 360,000 tested, 0.99% active. activation, % at 3 µM. CHO RD-HGA16 TAAR1, Fluo-8 calcium fluorescence; vehicle wells 0%, saturating PEA agonist 100%;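 active means activation above the mean activation of all test compounds in the run plus 3 SD, cut at about 38% in these data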
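Assay system – CHO-derived RD-HGA16 cells with stable Gα16 and human TAAR1 · Compound dosing – one-point dosing at 3 µM (nominal) · Incubation – 17-24 h seeding, 75 min 37 °C dye, 30 min RT · Measured by – kinetic Fluo-8 calcium fluorescence · Control set – DMSO vehicle as 0%, PEA at EC100 as 100% · Repeats – single well for each compound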
TAAR1 ag conf – human TAAR1 agonism, confirmed; CHO RD-HGA16 TAAR1, Fluo-8 calcium fluorescence; scaled: DMSO 0%, maximal phenethylamine 100%; 2,400 tested, 82% active; shares compounds with TAAR1 agonist; activation, % at 3 µM;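 active means activation above a cutoff set at the run's mean compound activation plus 3 SD, cut at about 39% in these data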
Ga16 ag counter – nonselective agonism, TAAR1 counter-screen. 2,400 tested, 50% active. CHO-Ga16 parental, Fluo-8 calcium fluorescence; normalized to maximal ATP response, DMSO zero. activation, % at 3 µM. shares compounds with TAAR1 agonist. AID 651787;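 active means activation above the run cutoff, the mean activation over all tested wells plus 3 SD, cut at about 12% in these data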;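 further: 0% = DMSO wells and 100% = maximal ATP response on the peak over basal ratio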
TAAR1 desens – TAAR1 response desensitization, agonist counter-screen; shares compounds with TAAR1 agonist; CHO RD-HGA16 hTAAR1, Fluo-8 calcium, beta-PEA response inhibition; inhibition, % at 3 µM; 2,400 tested, 46% active; AID 651951;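 active means inhibition above the run cutoff, the mean inhibition of all test compounds plus 3 SD, cut at about 49% in these data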;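 further: beta-PEA stimulus applied at its EC80; loss of beta-PEA calcium signal after compound pretreatment read as receptor desensitization; 0% = DMSO with beta-PEA at EC80 and 100% = DMSO alone without agonist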
Ga16 antag count – counter-screen for TAAR1 agonists: nonselective Ga16 antagonists; shares compounds with TAAR1 agonist; CHO-Ga16 ATP-induced calcium, Fluo-8 fluorescence; inhibition, % at 3 µM; 2,400 tested, 39% active; AID 651952;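 active means inhibition above the plate's mean compound inhibition plus 3 SD, computed per plate, cut at about 22% in these data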;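 further: 0% = EC80 ATP with DMSO and 100% = DMSO wells without ATP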
Starred values were filed as active, the others as inactive.

What do the screens show for `CCCC(=O)Nc1ccc(C(=O)NNC(=S)NC(=O)c2cccs2)cc1`?
OXTR ag: -2; TAAR1 antag: -16; V1aR counter: -1; OXTR potentiate: -3; TAAR1 agonist: 2

How did CC(C)(C)[C@H]1COC(=O)[C@@H](Cc2ccc(F)cc2)C/C=C\C[C@@H](CC(=O)N[C@H](CO)Cc2ccccc2)C(=O)N1 do in these assays?
OXTR ag: 4; TAAR1 antag: 27; V1aR counter: 2; OXTR potentiate: -5; TAAR1 agonist: 29

How did O=C(COC(=O)CCC1CCCC1)Nc1ccc(Cl)cn1 do in these assays?
OXTR ag: -2; TAAR1 antag: 24; V1aR counter: -1; OXTR potentiate: 5; TAAR1 agonist: 46*; TAAR1 ag conf: 1; Ga16 ag counter: 0; TAAR1 desens: 9; Ga16 antag count: 15

How did CC(C)(C)c1ccc(C(=O)NNC(=S)NC(=O)c2cccnc2)cc1 do in these assays?
OXTR ag: 8; TAAR1 antag: 35; V1aR counter: 13; OXTR potentiate: 2; TAAR1 agonist: 86*; TAAR1 ag conf: 49*; Ga16 ag counter: 47*; TAAR1 desens: 38; Ga16 antag count: 28*

How did CCn1c(CSc2nc(C)cc(C)n2)nnc1SCC(=O)Nc1nc(-c2ccccc2)cs1 do in these assays?
OXTR ag: 8; TAAR1 antag: 45; V1aR counter: 6; OXTR potentiate: -16; TAAR1 agonist: 59*; TAAR1 ag conf: 65*; Ga16 ag counter: 32*; TAAR1 desens: 44; Ga16 antag count: 33*

How did CN1C(C(=O)NCCc2cccs2)CC2Cn3c(nc4ccccc43)C21 (stereo not given) do in these assays?
OXTR ag: 0; V1aR counter: 0; OXTR potentiate: -2; Ga16 ag counter: 0; Ga16 antag count: 2

What do the screens show for `COc1cc(/C=c2\s/c(=C(/C#N)C(=O)N3CCCC3)n(-c3ccccc3)c2=O)ccc1O`?
OXTR ag: 12; TAAR1 antag: 76*; V1aR counter: 17; OXTR potentiate: -12; TAAR1 agonist: 75*; TAAR1 ag conf: 33; Ga16 ag counter: 34*; TAAR1 desens: 64*; Ga16 antag count: 54*

Results for COc1ccccc1CCn1cnc(Cc2cccc(F)c2)c1C(C)C ?
TAAR1 antag: 42; TAAR1 agonist: 37

Results for COc1cccc(NC(=O)CN(C)C(=O)c2cn(-c3ccccc3)nc2-c2cccnc2)c1 ?
OXTR ag: 0; TAAR1 antag: 44; V1aR counter: 1; OXTR potentiate: -4; TAAR1 agonist: 12

Results for Cc1ccc(S(=O)(=O)NC2=NCN(CCc3ccccc3)CN2)cc1 ?
OXTR ag: 0; TAAR1 antag: 3; V1aR counter: 0; OXTR potentiate: -12; TAAR1 agonist: 64*; TAAR1 ag conf: 43*; Ga16 ag counter: 0; TAAR1 desens: 2; Ga16 antag count: 8

Results for O=C(CN1C(=O)CCS(=O)(=O)c2ccccc21)Nc1ccccc1F ?
OXTR ag: -1; TAAR1 antag: -27; V1aR counter: 1; OXTR potentiate: -2; TAAR1 agonist: 2

Results for CN1CCN(c2ccc(NC(=O)c3cccc(OCc4ccccc4)c3)cc2)CC1 ?
OXTR ag: 10; TAAR1 antag: 31; V1aR counter: 4; OXTR potentiate: -10; TAAR1 agonist: 54*; TAAR1 ag conf: 60*; Ga16 ag counter: 8; TAAR1 desens: 71*; Ga16 antag count: 13

How did COc1ccc(C)c2sc(NC(=O)C3=COCCO3)nc12 do in these assays?
OXTR ag: 2; TAAR1 antag: -2; V1aR counter: 2; OXTR potentiate: -4; TAAR1 agonist: 3

How did CCCc1cc(=O)[nH]c(SCC(=O)c2ccc3c(c2)NC(=O)CO3)n1 do in these assays?
OXTR ag: 0; TAAR1 antag: 5; V1aR counter: 1; OXTR potentiate: 0; TAAR1 agonist: 54*; TAAR1 ag conf: 5; Ga16 ag counter: 7; TAAR1 desens: -2; Ga16 antag count: 6

What do the screens show for `O=C(NC1CC1)C1CC(=O)N(c2cccc(Cl)c2)C1` (stereo not given)?
OXTR ag: 0; TAAR1 antag: 9; V1aR counter: 1; OXTR potentiate: -12; TAAR1 agonist: 0

Results for COC(=O)[C@@]1(Cc2ccc(F)cc2)[C@H]2c3cc(C(=O)N4CCCC4)n(CCc4ccccn4)c3C[C@H]2CN1C(=O)c1ccccc1 ?
OXTR ag: 8; TAAR1 antag: 16; V1aR counter: 5; OXTR potentiate: 0; TAAR1 agonist: 88*; TAAR1 ag conf: 53*; Ga16 ag counter: 14*; TAAR1 desens: 2; Ga16 antag count: 16

How did CCOC(=O)c1[nH]c2ccc(OC)cc2c1NC(=O)CN1CCN(c2ccccn2)CC1 do in these assays?
OXTR ag: 0; V1aR counter: 0; OXTR potentiate: -6

What do the screens show for `O[C@@H](Cc1ccccc1)[C@@H](/C=C/c1ccccc1)NCCc1ccccc1`?
TAAR1 antag: 36; TAAR1 agonist: 53*; TAAR1 ag conf: 90*; Ga16 ag counter: 18*; TAAR1 desens: 48; Ga16 antag count: 24*

Results for COc1ccccc1CCn1cnc(C)c1CC(C)C ?
TAAR1 antag: 29; TAAR1 agonist: 76*; TAAR1 ag conf: 69*; Ga16 ag counter: 0; TAAR1 desens: 40; Ga16 antag count: 13

Results for Cc1nn(C)c(Cl)c1CN1CCC(CO)(CCOc2ccccc2)CC1 ?
OXTR ag: 3; TAAR1 antag: -17; V1aR counter: 4; OXTR potentiate: 4; TAAR1 agonist: 2

Results for C[C@H](NC(=O)c1[nH]cnc1C(=O)N[C@H](C)c1ccccc1)c1ccccc1 ?
OXTR ag: 4; TAAR1 antag: 25; V1aR counter: 2; OXTR potentiate: -7; TAAR1 agonist: 47*; TAAR1 ag conf: 41*; Ga16 ag counter: 10; TAAR1 desens: 16; Ga16 antag count: 6

How did O=C1NC[C@@H](Cc2cccc3ccccc23)N(CCc2cccc(F)c2)C1=O do in these assays?
TAAR1 antag: -17; TAAR1 agonist: 1

Results for CCCC(=O)Nc1nc(C(=O)OCC)cs1 ?
OXTR ag: 1; TAAR1 antag: 12; V1aR counter: 1; OXTR potentiate: -3; TAAR1 agonist: 6
